Measured values collected from several papers.
Each line is one published result; the experiments were not run side by side.

CC(C)(C)c1cnc(CSc2cnc(NC(=O)C3CCN(CCCCCCCSc4cccc5c4C(=O)N(C4CCC(=O)NC4=O)C5=O)CC3)s2)o1 (stereo not drawn)
viability (HH; cell growth or viability; CCK-8; 10 nM): 99.5%

CNc1ncc2c(/C=C/C(=O)N3CCC(OC)CC3)nn(CC3CCCC3)c2n1
EC50 (OE33; cell growth or viability; resazurin; 5 days): 6.72 µM

CC(=NNC(=O)c1cccnc1)c1ccc(Nc2nnc(-c3ccc(Cl)cc3)c3ccccc23)cc1
cell death (HepG2; cell growth or viability; MTT; 1.25 µM): 88.1%

C=CC(=O)NC1CCN(c2ncc3ncnc(Nc4ccc(Oc5ccc6c(c5)ncn6C)c(C)c4)c3n2)CC1
EC50 (SW 1116; cell growth or viability): 0.0152 µM

CC(=NNC(=O)c1ccncc1)c1ccc(Nc2nnc(-c3ccc(Cl)cc3)c3ccccc23)cc1
cell death (HepG2; cell growth or viability; MTT; 0.312 µM): 64.7%

CC(=O)c1nn(-c2ccc(C)cc2)/c(=N/N=C(\C)c2ccc(NC(=O)c3ccccc3)cc2)s1
viability (HepG2; cell growth or viability; MTT; 0.625 µM): 5.4%

CC(=NNC(N)=S)c1ccc(Nc2nnc(-c3ccc(Cl)cc3)c3ccccc23)cc1
cell death (HepG2; cell growth or viability; MTT; 2.5 µM): 91.9%

CC(C)(C)c1cnc(CSc2cnc(NC(=O)C3CCN(C(=O)CCCSc4cccc5c4C(=O)N(C4CCC(=O)NC4=O)C5=O)CC3)s2)o1 (stereo not drawn)
viability (HH; cell growth or viability; CCK-8; 0.5 µM): 17.8%

Nc1ncnc2c1c(/C=C/C(=O)N1CCC(O)CC1)nn2CC1CCCC1
EC50 (OE33; cell growth or viability; resazurin; 5 days): > 30 µM

O=C(Nc1ccc([N+](=O)[O-])cc1)Nc1ccc(C(F)(F)F)cc1
IC50 (LAD2; degranulation): 0.17 µM

CNc1ncc2c(/C=C/C(=O)N3CCCCC3)nn(CC3CCCC3)c2n1
EC50 (OE33; cell growth or viability; resazurin; 5 days): > 30 µM

CC(C)(C)c1cnc(CSc2cnc(NC(=O)C3CCN(CCCCSc4cccc5c4C(=O)N(C4CCC(=O)NC4=O)C5=O)CC3)s2)o1 (stereo not drawn)
viability (HH; cell growth or viability; CCK-8; 0.5 µM): 0%

CNc1ncc2c(/C=C/C(=O)N3CCC(COC)CC3)nn(Cc3cccc(C)c3)c2n1
EC50 (OE33; cell growth or viability; resazurin; 5 days): > 30 µM

CC(C)(C)c1cnc(CSc2cnc(NC(=O)C3CCN(CCCCCCCCSc4cccc5c4CN(C4CCC(=O)NC4=O)C5=O)CC3)s2)o1 (stereo not drawn)
viability (HH; cell growth or viability; CCK-8; 0.2 µM): 0%

CNc1ncc2c(/C=C/C(=O)N3CCC(O)CC3)nn(CC3CCCC3)c2n1
EC50 (OE33; cell growth or viability; resazurin; 5 days): > 30 µM

CC(=O)Nc1ccc(Oc2nnc(-c3ccc(Cl)cc3)c3ccccc23)cc1
cell death (HepG2; cell growth or viability; MTT; 5 µM): 93.5%

CCOC(=O)c1nn(-c2cccc(Cl)c2)/c(=N/N=C(\C)c2ccc(NC(=O)c3ccccc3)cc2)s1
viability (HepG2; cell growth or viability; MTT; 0.156 µM): 25.9%

CNc1ncc2c(/C=C/C(=O)N3CCC(OC)CC3)nn(Cc3ccc(OC)cc3)c2n1
EC50 (OE33; cell growth or viability; resazurin; 5 days): 1.63 µM

O=C(Nc1cccc([N+](=O)[O-])c1)Nc1cccc(C(F)(F)F)c1
IC50 (LAD2; degranulation): 0.28 µM

CCOC(=O)c1nn(-c2cccc(Cl)c2)/c(=N/N=C(\C)c2ccc(NC(=O)c3ccc(Cl)cc3)cc2)s1
viability (HepG2; cell growth or viability; MTT; 0.156 µM): 24.6%

S=C(Nc1ccccc1)Nc1ccc(Oc2nnc(-c3ccc(Cl)cc3)c3ccccc23)cc1
viability (HepG2; cell growth or viability; MTT; 2.5 µM; 24 h): 18%

CC(=O)c1nn(-c2ccccc2Cl)/c(=N/N=C(\C)c2ccc(NC(=O)c3ccccc3)cc2)s1
viability (HepG2; cell growth or viability; MTT; 0.625 µM): 5.95%

CNc1ncc2c(/C=C/C(=O)N3CCC(C)CC3)nn(CC3CCCC3)c2n1
EC50 (OE33; cell growth or viability; resazurin; 5 days): > 30 µM

CC(C)OC(=O)C(n1cccn1)n1cccn1
IC50 (A-431; cell growth or viability; MTT; 72 h): > 50 µM

CC(=O)Nc1ccc(/C(C)=N/N=c2\sc(C(C)=O)nn2-c2ccc(C)cc2)cc1
viability (HepG2; cell growth or viability; MTT; 0.312 µM): 100%

CC(=NNC(=O)c1ccccc1Br)c1ccc(Nc2nnc(-c3ccc(Cl)cc3)c3ccccc23)cc1
cell death (HepG2; cell growth or viability; MTT; 5 µM): 95.6%

CC(C)(C)c1cnc(CSc2cnc(NC(=O)C3CCN(C(=O)COCCOCCSc4cccc5c4C(=O)N(C4CCC(=O)NC4=O)C5=O)CC3)s2)o1 (stereo not drawn)
viability (HH; cell growth or viability; CCK-8; 0.5 µM): 13.5%

CNc1ncc2c(/C=C/C(=O)N3CCCC(N(C)C)C3)nn(CC3CCCC3)c2n1 (stereo not drawn)
EC50 (OE33; cell growth or viability; resazurin; 5 days): 17.7 µM

CC(=NNC(=O)c1ccccc1Cl)c1ccc(Nc2nnc(-c3ccc(Cl)cc3)c3ccccc23)cc1
viability (HepG2; cell growth or viability; MTT; 2.5 µM; 24 h): 4.78%

O=C(Nc1ccccc1)Nc1cc(Br)cc(C(F)(F)F)c1
IC50 (LAD2; degranulation): 8.01 µM
